Compound activity from PubChem.
CHT allo act = human CHT allosteric activation; CHT-expressing cells, membrane potential dye, choline EC20; hits give high values; LV-AA mutant CHT in HEK293 cells; 310,000 compounds, 0.49% hits; B-score at 10 µM;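 active = initial fluorescence not abnormally high and integrated response B-score, plate-corrected, over 3 SD above library mean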
Target sequence (Q9GZV3 whole entry, looked up): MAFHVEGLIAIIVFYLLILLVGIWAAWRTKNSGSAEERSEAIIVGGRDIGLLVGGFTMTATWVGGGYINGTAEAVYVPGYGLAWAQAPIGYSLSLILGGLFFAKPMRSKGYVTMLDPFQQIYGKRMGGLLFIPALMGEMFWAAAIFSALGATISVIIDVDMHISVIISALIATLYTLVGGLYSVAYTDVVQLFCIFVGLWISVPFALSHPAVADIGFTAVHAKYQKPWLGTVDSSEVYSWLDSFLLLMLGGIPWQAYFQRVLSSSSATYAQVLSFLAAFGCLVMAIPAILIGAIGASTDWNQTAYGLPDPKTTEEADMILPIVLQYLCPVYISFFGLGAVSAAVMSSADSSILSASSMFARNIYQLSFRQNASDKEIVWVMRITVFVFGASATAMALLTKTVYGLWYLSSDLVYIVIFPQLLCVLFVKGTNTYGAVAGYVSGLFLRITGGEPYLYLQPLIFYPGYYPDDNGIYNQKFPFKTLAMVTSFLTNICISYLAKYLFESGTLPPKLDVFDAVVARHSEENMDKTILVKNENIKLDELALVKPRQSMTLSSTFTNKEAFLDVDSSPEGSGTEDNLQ
GalR3 antag = antagonists of human GalR3; 360,000 compounds, 0.44% hits; O60755; HEK293 GalR3-CNG cAMP membrane potential fluorescence; galR3 body fused to GalR1 C-terminus; inhibition, % at 3 µM; AID 651719;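 active = inhibition above the screen-wide average plus 3 SD, cut at about 13% in these data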;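 note: forskolin and galanin both at EC90 stimulate the cells; cAMP rise reported by CNG channel membrane potential dye signal; 0% = forskolin plus galanin with DMSO and 100% = forskolin alone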
NR2E3 ag-1 = human photoreceptor-specific nuclear receptor agonism | AID 602229 | inhibition of corepressor binding, % at 3.98 µM | 360,000 compounds, 0.35% hits | CHO-S Gal4-NCOR/VP16-NR2E3 two-hybrid, luciferase;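 active = inhibition above the mean of all tested compounds plus 3 SD, cut at about 70% in these data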;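 note: 0% = DMSO with NR2E3 transfected cells and 100% = cells lacking NR2E3 construct; higher means lower luciferase signal from less NR2E3 corepressor binding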
NR2F2 inh = inhibitors of human COUP-TFII (NR2F2); 370,000 compounds, 0.7% hits; P24468; HEK293T NGFI-A luciferase reporter, luminescence; inhibition, % at 8.6 µM;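 active = inhibition above a per-plate cutoff, mean inhibition of test wells between control levels plus 3 SD, cut at about 38% in these data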;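 note: cells cotransfected with COUP-TFII expression vector driving the NGFI-A reporter; 0% = median of COUP-TF2 test wells and 100% = reporter-only cells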
CHT inh = human CHT choline transport inhibition; Q9GZV3; CHT-expressing cells, membrane potential dye, choline response; hits give low values; B-score at 10 µM; 310,000 compounds, 0.86% hits;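 active = B-score over 3 SD under the library average, and starting fluorescence ratio not unusually high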;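 note: choline stimulus applied at its EC90 after an EC20 pre-addition; B-score computed on integrated fluorescence ratio after choline addition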
NR2E3 ag-2 = NR2E3 (human) agonism; GST-NR2E3/biotin-RetCOR TR-FRET, 1536-well; inhibition of corepressor binding, % at 4.78 µM; 320,000 compounds, 0.12% hits;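 active = percent inhibition above the cutoff of mean plus 3 SD of all tested compounds, set per screening campaign, cut at about 20% in these data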;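 note: 0% = DMSO wells and 100% = biotin wells as full block of FRET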
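Material: NR2E3–RetCOR corepressor complex / Amount: 1.35 nM GST-NR2E3 / Medium: Tris pH 7.5 / Compound: single nominal compound dose of 4.8 µM / Incubation: 5 h at 4 °C / Technique: TR-FRET, Eu(K)-anti-GST donor, streptavidin-D2 acceptor, ex 340, em 617/671 nm / Read-out basis: percent loss of FRET ratio relative to control wells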
VP16 Luc counter = inhibits VP16 reporter, flagging COUP-TFII antagonist hits; shares compounds with NR2F2 inh; HEK293 Gal4-VP16 luciferase reporter, luminescence; inhibition, % at 8.5 µM; 2,500 compounds, 25% hits; AID 687007; in the data active = inhibition above about 13%
COUP-TFII conf = COUP-TFII (NR2F2) inhibition, confirmation assay | shares compounds with NR2F2 inh | HEK293 NGFI-A luciferase reporter, luminescence | inhibition, % at 8.5 µM | 2,500 compounds, 45% hits | AID 687008;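 active = mean inhibition over three repeats above a set limit taken from the earlier primary screen, cut at about 38% in these data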;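 note: 100% = cells given the luciferase reporter alone without the COUP-TF2 vector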
The depositor's hits bear a star. In the library only some 2.3% were active in any assay of this set; here they are far more common.

`CCCC1CCC2(CCCN2CCOC(=O)Nc2cccc(Cl)c2)CC1` (stereo not given) gave NR2F2 inh -9.
`COc1cc(NS(=O)(=O)c2ccc(C)cc2C)cc(OC)c1OC` gave CHT allo act inactive, GalR3 antag -7, NR2E3 ag-1 47, NR2F2 inh 45*, CHT inh inactive, NR2E3 ag-2 1, VP16 Luc counter 10 and COUP-TFII conf 40*.
For N#CC1=C(N)Oc2n[nH]c(-c3ccc(F)cc3)c2C1c1cccc(OC(=O)N2CCOCC2)c1 (stereo not given) the results were CHT allo act inactive, GalR3 antag 8, NR2E3 ag-1 -42, NR2F2 inh -14, CHT inh inactive and NR2E3 ag-2 -1.
`COC(=O)[C@]12C[C@H](CC(=O)N3CCSCC3)C(=O)N(Cc3cccc4ccccc34)C1=C[C@H](C1CCCC1)O[C@@H]2C` gave NR2F2 inh 9.
`O=C(NC1CCCCN(Cc2cccc(C(F)(F)F)c2)C1=O)c1cccc(F)c1` (stereo not given) gave NR2F2 inh 8.
For Cc1onc(-c2ccccc2)c1C(=O)NC(=S)NNC(=O)c1ccc(O)cc1O the results were CHT allo act inactive, GalR3 antag -9, NR2E3 ag-1 8, NR2F2 inh 50*, CHT inh inactive, NR2E3 ag-2 -1, VP16 Luc counter 15* and COUP-TFII conf 54*.
O=C(c1cc(-c2ccccc2)on1)N1CCC(Oc2cccnc2)CC1 was read as NR2F2 inh -1.
For Cc1cc(C(=O)COC(=O)c2cccc(NS(C)(=O)=O)c2)c(C)n1CC1CCCO1 (stereo not given) the results were GalR3 antag -4, NR2E3 ag-1 44, NR2F2 inh 72*, VP16 Luc counter -26 and COUP-TFII conf 57*.
For COC(=O)c1cc(-c2ccc(C(C)(C)C)cc2)c(=O)n2c1CCC2 the results were NR2F2 inh 7.
`O=C1NC[C@H](c2ccccc2)OC(=O)[C@H](Cc2ccc(F)cc2)CC/C=C/C[C@H]1CC(=O)N(CCO)Cc1ccccc1` gave GalR3 antag -2, NR2E3 ag-1 36 and NR2F2 inh 24.
CCN(CC)S(=O)(=O)c1cccc(C(=O)Nc2ccc(C#N)cc2)c1 was read as CHT allo act inactive, GalR3 antag -4, NR2E3 ag-1 2, NR2F2 inh 55*, CHT inh inactive, NR2E3 ag-2 0, VP16 Luc counter -5 and COUP-TFII conf 40*.
For CCOC(=O)c1c(C)nn(-c2ccc(NC(=O)/C=C/C(=O)O)cc2)c1C the results were CHT allo act inactive, GalR3 antag 3, NR2E3 ag-1 16, NR2F2 inh 65*, CHT inh inactive, NR2E3 ag-2 0, VP16 Luc counter 36* and COUP-TFII conf 15.
For CCN(CC)S(=O)(=O)c1cccc(NC(=O)c2ccc(Br)cc2)c1 the results were CHT allo act inactive, GalR3 antag -2, NR2E3 ag-1 -12, NR2F2 inh 39*, CHT inh inactive, NR2E3 ag-2 3, VP16 Luc counter -6 and COUP-TFII conf 2.
For Cc1ccc(C)c(OCc2cc(C(=O)NC3CCN(Cc4ccccc4)CC3)no2)c1 the results were CHT allo act inactive, GalR3 antag -15, NR2E3 ag-1 0, NR2F2 inh 48*, CHT inh inactive, NR2E3 ag-2 -1, VP16 Luc counter 1 and COUP-TFII conf 21.
`COc1ccc(C(=O)Nc2ccc(N3CCCCCC3)cc2)cc1S(=O)(=O)N1CCOCC1` gave GalR3 antag -4, NR2E3 ag-1 -14, NR2F2 inh 49*, NR2E3 ag-2 6, VP16 Luc counter -2 and COUP-TFII conf 36.
O=C(c1ccco1)N1CCN=C1SCc1ccc(F)cc1 was read as CHT allo act inactive, GalR3 antag -2, NR2E3 ag-1 -14, NR2F2 inh 58*, CHT inh inactive, NR2E3 ag-2 2, VP16 Luc counter -5 and COUP-TFII conf 1.
`COc1ccc(CN(C)C(=O)/C=C/c2ccc(S(=O)(=O)N3CCCCCC3)cc2)cc1` gave GalR3 antag -9, NR2E3 ag-1 -48, NR2F2 inh 38*, NR2E3 ag-2 1, VP16 Luc counter 10 and COUP-TFII conf 27.
For COc1ccc2c(c1)c(C(C)=O)c(C)n2CCc1ccccc1 the results were CHT allo act inactive, GalR3 antag -13, NR2E3 ag-1 -19, NR2F2 inh 53*, CHT inh inactive, NR2E3 ag-2 2, VP16 Luc counter 4 and COUP-TFII conf 23.
For CCOc1ccc(-n2c(SCC(=O)Nc3ccccc3-c3ccccc3)nnc2-c2cccs2)cc1 the results were NR2F2 inh -18.
For OC(C1=CC(=Cc2ccncc2)c2ccccc21)c1ccncc1 (stereo not given) the results were GalR3 antag -2, NR2E3 ag-1 -9, NR2F2 inh 37*, VP16 Luc counter -6 and COUP-TFII conf -14.
CCCCCCCCCCCCCCCC[N+](C)(C)CC was read as CHT allo act inactive, NR2E3 ag-1 4, NR2F2 inh 12, CHT inh inactive and NR2E3 ag-2 4.
`Cc1ccc(-n2nc3c(=O)n(C(C)C(=O)NCc4ccco4)nc(C)c3c2C)cc1` (stereo not given) gave CHT allo act inactive, GalR3 antag 3, NR2E3 ag-1 -2, NR2F2 inh 1, CHT inh inactive and NR2E3 ag-2 -3.
For CCCCCn1ccc(=N)cc1 the results were CHT allo act inactive, GalR3 antag 9, NR2E3 ag-1 -43, NR2F2 inh 37, CHT inh inactive and NR2E3 ag-2 2.
For COc1ccc(CN2C(=O)CCCC2(C)c2nnnn2-c2ccc3c(c2)OCCO3)cc1 (stereo not given) the results were NR2F2 inh -1.
